# Test results as given in ChEMBL document CHEMBL1156338 (J Med Chem, 2010).
# Activity calls are given as the source filed them. The rule behind the calls is not given here.
# Tests used:
# [1] = biological target: T1, Platelet-derived growth factor receptor alpha (Homo sapiens, UniProt P16234); assay: Inhibition of PDGFRalpha at 1 uM relative to control
# [2] = biological target: T2, Nuclear receptor subfamily 1 group I member 2 (Homo sapiens, UniProt O75469); assay: Transactivation of human PXR expressed in HepG2 cells at 2 uM after 24 hrs by luciferase reporter gene assay relative to rifampin; format: cell-based; conditions: hepg2, 24 h
# T2 sequence (O75469 whole entry): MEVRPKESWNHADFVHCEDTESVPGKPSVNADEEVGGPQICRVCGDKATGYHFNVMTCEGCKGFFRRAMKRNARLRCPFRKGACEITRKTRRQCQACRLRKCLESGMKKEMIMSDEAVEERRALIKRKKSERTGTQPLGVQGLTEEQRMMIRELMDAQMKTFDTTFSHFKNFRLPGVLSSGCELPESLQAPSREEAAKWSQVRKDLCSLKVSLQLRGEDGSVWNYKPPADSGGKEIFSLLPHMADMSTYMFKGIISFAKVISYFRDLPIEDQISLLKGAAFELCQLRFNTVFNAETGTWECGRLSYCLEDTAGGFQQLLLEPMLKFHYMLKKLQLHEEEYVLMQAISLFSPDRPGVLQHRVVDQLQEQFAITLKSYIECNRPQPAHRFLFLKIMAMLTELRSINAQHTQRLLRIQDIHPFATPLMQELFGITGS
# Method in brief: (§1)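 HepG2 cells transfected with a CYP3A4-promoter luciferase reporter and human PXR cDNA. Compound added from DMSO stocks to final 2 and 10 μM in buffer and incubated 24 h. Luciferase activity read by chemiluminescence and reported as percent of the rifampin (10 μM) positive control.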
# [3] = biological target: T3, Mitogen-activated protein kinase 11 (Homo sapiens, UniProt Q15759); assay: Inhibition of p38beta
# Blood = assay: Inhibition of IL-8 production in TNFalpha challenged human whole blood after 16 to 18 hrs; format: functional, tissue-based; conditions: Homo sapiens, Blood; read-out: IC50
# Method in brief: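 Heparinized blood from healthy nonmedicated donors, 50% final in RPMI 1640 with 10% human AB serum. Ten-point compound titration preincubated 1 h at 37 C, 5% CO2, then TNF-alpha 1 nM final added for 16-18 h. Plasma IL-8 measured by electrochemiluminescent antibody sandwich assay; IC50 is the mean of at least three independent dose-response curves.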
# [4] = biological target: T1, Platelet-derived growth factor receptor alpha; assay: Binding affinity to PDGFRalpha
# [5] = Half life in Sprague-Dawley rat at 2 mg/kg, iv; format: ADME, organism-based; parameters: dose 2 mg/kg, route intravenous; conditions: in vivo
# [6] = AUC (0 to 24 hrs) in porcine type 2 collagen-induced arthritis Lewis rat model at 0.01 to 1 mg/kg, po; format: ADME, organism-based; parameters: dose 0.01-1 mg/kg, route oral; conditions: in vivo
# [7] = biological target: T2, Nuclear receptor subfamily 1 group I member 2; assay: Transactivation of human PXR expressed in HepG2 cells at 10 uM after 24 hrs by luciferase reporter gene assay relative to rifampin; format: cell-based; conditions: hepg2, 24 h; method in brief: as §1
# [8] = biological target: T3, Mitogen-activated protein kinase 11; assay: Inhibition of p38beta at 1 uM relative to control
# Rattus norvegicus = assay: Antiarthritic activity against porcine type 2 collagen-induced arthritis Lewis rat model assessed as area under the paw swelling curve at 0.01 to 1 mg/kg, po relative to control; format: functional, organism-based
# Method in brief: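 Lewis rats immunized by intradermal porcine type II collagen emulsified 1:1 in incomplete Freund's adjuvant. Grouped at disease onset (day 0, 10-12 days post-immunization). Oral dosing once daily for 7 days in 15% HPBCD, 1% HPMC, 1% Pluronic F68, pH 2.2. Paw diameter measured daily days 0-7.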
# [9] = Plasma protein binding in human by ultrafiltration method; format: ADME, cell-free; conditions: read-out: PPB (converted)
# [10] = Clearance in Sprague-Dawley rat at 2 mg/kg, iv; format: ADME, organism-based; parameters: dose 2 mg/kg, route intravenous; conditions: in vivo
# THP-1 = assay: Inhibition of LPS-induced TNFalpha production in human THP1 cells after 3 hrs; format: functional, cell-based; conditions: Homo sapiens, THP-1, 3 h; read-out: IC50
# Method in brief: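 THP-1 cells at 1.5 x 10^6/mL in RPMI 1640, 10% heat-inactivated FBS, NEAA, 30 μM βME. 3-fold serial compound dilutions in DMSO, then LPS stimulation for 3 h at 37 C, 5% CO2. Secreted TNF-alpha read by electrochemiluminescent immunoassay; percent of DMSO control; IC50 is the mean of at least three independent curves.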
# in vitro = conditions: human, Caco-2
# T3 sequence (Q15759 whole entry): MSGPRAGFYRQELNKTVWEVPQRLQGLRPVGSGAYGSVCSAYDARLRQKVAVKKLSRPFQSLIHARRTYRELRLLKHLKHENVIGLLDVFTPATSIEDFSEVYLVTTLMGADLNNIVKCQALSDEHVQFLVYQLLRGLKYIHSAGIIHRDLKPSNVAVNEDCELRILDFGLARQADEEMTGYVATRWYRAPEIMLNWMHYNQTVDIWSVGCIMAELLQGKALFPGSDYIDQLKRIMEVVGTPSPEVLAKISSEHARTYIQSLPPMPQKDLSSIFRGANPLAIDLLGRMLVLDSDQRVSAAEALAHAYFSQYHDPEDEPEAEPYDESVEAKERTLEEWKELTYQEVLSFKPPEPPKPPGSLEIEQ
# T1 sequence (P16234 whole entry): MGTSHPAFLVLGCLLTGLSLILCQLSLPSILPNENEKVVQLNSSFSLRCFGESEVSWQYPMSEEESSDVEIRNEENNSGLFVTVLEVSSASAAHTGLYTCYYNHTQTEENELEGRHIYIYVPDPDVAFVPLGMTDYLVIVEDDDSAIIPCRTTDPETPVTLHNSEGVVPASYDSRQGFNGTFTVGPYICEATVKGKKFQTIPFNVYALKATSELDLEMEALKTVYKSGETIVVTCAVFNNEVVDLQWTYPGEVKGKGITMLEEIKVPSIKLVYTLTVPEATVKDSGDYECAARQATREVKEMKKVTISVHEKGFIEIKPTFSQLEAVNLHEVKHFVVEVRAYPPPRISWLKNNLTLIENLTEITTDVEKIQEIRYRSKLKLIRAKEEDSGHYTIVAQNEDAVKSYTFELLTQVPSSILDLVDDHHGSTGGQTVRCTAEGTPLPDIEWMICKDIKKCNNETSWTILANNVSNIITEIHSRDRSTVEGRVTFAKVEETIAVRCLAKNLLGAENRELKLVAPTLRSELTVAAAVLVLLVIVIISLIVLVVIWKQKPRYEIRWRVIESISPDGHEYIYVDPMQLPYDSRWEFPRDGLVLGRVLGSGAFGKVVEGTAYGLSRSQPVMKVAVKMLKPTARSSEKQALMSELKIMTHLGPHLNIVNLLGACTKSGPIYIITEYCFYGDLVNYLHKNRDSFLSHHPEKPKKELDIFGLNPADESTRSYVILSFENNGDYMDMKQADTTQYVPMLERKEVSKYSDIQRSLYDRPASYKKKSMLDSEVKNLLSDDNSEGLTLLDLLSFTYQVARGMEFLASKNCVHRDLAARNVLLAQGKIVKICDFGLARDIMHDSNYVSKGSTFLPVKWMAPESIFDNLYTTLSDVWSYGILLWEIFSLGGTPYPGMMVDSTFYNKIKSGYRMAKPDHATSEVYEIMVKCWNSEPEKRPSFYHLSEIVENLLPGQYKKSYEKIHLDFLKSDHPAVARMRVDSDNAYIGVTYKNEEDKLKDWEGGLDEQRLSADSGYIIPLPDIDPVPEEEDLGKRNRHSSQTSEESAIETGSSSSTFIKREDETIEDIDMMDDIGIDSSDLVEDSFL
smiles,measurement,setting,value
Cc1ccc(C(=O)NC2CC2)cc1-c1cc2cnn(-c3c(F)cccc3F)c2n(C)c1=O,inhibition,[1],< 50%
same,Activity,[2],5%
same,Ki,[3],2.5 nM
same,IC50,Blood,1.7 nM
same,Kd,[4],1100 nM
same,half-life,[5],2.7 h
same,AUC(0-t),[6],0.18 µM·h
same,Activity,[7],13%
same,inhibition,[8],< 50%
same,Activity,Rattus norvegicus,Active
same,fraction unbound,[9],0.079
same,clearance,[10],3.67 mL/min/kg
same,IC50,THP-1,0.6 nM
same,Papp A→B,in vitro,27 ×10⁻⁶ cm/s
